High-throughput results: PubChem BioAssay, several laboratories
Rows were chosen to be rich in hits. Some 4% of all compounds tested hit in one or more screens of this group.
MPTP inh: inhibitors of mitochondrial permeability transition pore; isolated mouse mitochondria, Ca2+ swelling absorbance, 30 min; inhibition, % at 10 µM; 360,000 compounds, 1.4% hits; AID 602449;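 active = inhibition of 50% or more, scaled per plate between neutral and stimulator controls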
TAAR1 agonist: agonists of human TAAR1 | activation, % at 3 µM | Q96RJ0 | AID 624467 | CHO RD-HGA16 TAAR1, Fluo-8 calcium fluorescence; vehicle wells 0%, saturating PEA agonist 100% | 360,000 compounds, 0.99% hits;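 active = activation above the mean activation of all test compounds in the run plus 3 SD, cut at about 38% in these data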
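Assay system – CHO-derived RD-HGA16 cells with stable Gα16 and human TAAR1 · Compound dosing – one-point dosing at 3 µM (nominal) · Incubation – 17-24 h seeding, 75 min 37 °C dye, 30 min RT · Measured by – kinetic Fluo-8 calcium fluorescence · Control set – DMSO vehicle as 0%, PEA at EC100 as 100% · Repeats – single well for each compound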
GPR7 antagonist: antagonists of human GPR7 (neuropeptides B/W receptor 1); GPR7-expressing cells, fluorescence antagonist assay; P48145; 290,000 compounds, 1.1% hits; inhibition, % at 4.4 µM; AID 1861; in the data active = inhibition above about 16%, passing the limit was not always enough;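 also: cells stimulated with the agonist NPW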
DAGLB inhibitor: diacylglycerol lipase beta (human) inhibition | Q8NCG7 | HEK293T DAGLB membrane lysate, EnzChek fluorogenic substrate | inhibition, % at 5.17 µM | 340,000 compounds, 0.059% hits; in the data active = inhibition above about 34%
Target sequence (Q8NCG7 whole entry, looked up): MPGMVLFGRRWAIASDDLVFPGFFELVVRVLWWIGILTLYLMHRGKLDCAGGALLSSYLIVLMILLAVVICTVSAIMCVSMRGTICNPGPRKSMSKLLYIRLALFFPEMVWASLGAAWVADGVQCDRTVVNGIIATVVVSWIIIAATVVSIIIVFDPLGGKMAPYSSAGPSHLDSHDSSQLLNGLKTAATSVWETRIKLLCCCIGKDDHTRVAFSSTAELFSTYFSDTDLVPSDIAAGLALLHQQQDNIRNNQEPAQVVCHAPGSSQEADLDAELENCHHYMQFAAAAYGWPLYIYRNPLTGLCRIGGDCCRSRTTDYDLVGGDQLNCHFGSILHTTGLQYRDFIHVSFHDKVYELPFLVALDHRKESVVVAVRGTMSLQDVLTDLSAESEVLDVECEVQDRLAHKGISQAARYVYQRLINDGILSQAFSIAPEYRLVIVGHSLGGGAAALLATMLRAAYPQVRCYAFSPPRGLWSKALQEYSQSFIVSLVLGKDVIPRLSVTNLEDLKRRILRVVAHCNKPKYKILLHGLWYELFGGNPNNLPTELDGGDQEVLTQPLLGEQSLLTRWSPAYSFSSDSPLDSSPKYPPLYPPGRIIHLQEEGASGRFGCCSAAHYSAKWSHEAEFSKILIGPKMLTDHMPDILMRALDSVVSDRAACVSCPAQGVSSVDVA
TAAR1 antag: antagonists of human TAAR1; Q96RJ0; CHO RD-HGA16 TAAR1, Fluo-8 calcium fluorescence, antagonist; inhibition, % at 3 µM; 360,000 compounds, 1.5% hits;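 active = inhibition above a per-plate cutoff, the mean inhibition of test compounds on that plate plus 3 SD, cut at about 49% in these data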
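Material: CHO RD-HGA16 cells bearing hTAAR1; compound dosing: one-point dosing, 3 µM nominal final; schedule: dye loading 75 min at 37 °C, then 30 min room temperature; measured by: calcium fluorescence with Fluo-8; control set: vehicle and agonist controls; replication: n of 1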
TAAR1 ag conf: confirmation of human TAAR1 agonists; shares compounds with TAAR1 agonist; activation, % at 3 µM; 2,400 compounds, 82% hits; CHO RD-HGA16 TAAR1, Fluo-8 calcium fluorescence; scaled: DMSO 0%, maximal phenethylamine 100%;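 active = activation above a cutoff set at the run's mean compound activation plus 3 SD, cut at about 39% in these data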
Ga16 ag counter: counter-screen for TAAR1 agonists: nonselective agonists in parental cells; shares compounds with TAAR1 agonist; CHO-Ga16 parental, Fluo-8 calcium fluorescence; normalized to maximal ATP response, DMSO zero; activation, % at 3 µM; 2,400 compounds, 50% hits; AID 651787;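 active = activation above the run cutoff, the mean activation over all tested wells plus 3 SD, cut at about 12% in these data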
TAAR1 desens: human TAAR1 agonist that also desensitizes the receptor; shares compounds with TAAR1 agonist; CHO RD-HGA16 hTAAR1, Fluo-8 calcium, beta-PEA response inhibition; inhibition, % at 3 µM; 2,400 compounds, 46% hits;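 active = inhibition above the run cutoff, the mean inhibition of all test compounds plus 3 SD, cut at about 49% in these data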;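 also: beta-PEA stimulus applied at its EC80; loss of beta-PEA calcium signal after compound pretreatment read as receptor desensitization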
Ga16 nonsel ant: nonselective Ga16 antagonism, counter-screen | shares compounds with TAAR1 agonist | CHO-Ga16 ATP-induced calcium, Fluo-8 fluorescence | inhibition, % at 3 µM | 2,400 compounds, 39% hits | AID 651952;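 active = inhibition above the plate's mean compound inhibition plus 3 SD, computed per plate, cut at about 22% in these data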
Large screens that a line does not name were inactive (follow-up assays come after a bar, where shown).

CCc1ccc(OCC(=O)NNC(=S)NC(=O)C2CCCCC2)c(Br)c1	TAAR1 agonist 80 | TAAR1 ag conf 78 | Ga16 ag counter 47 | TAAR1 desens 62 | Ga16 nonsel ant 45
C/C(=N\NC(=O)c1nnn(-c2nonc2N)c1-c1ccc2c(c1)OCO2)c1ccc(C)cc1	TAAR1 agonist 124.9, TAAR1 antag 79.9 | TAAR1 ag conf 126.6 | Ga16 ag counter 94.0 | TAAR1 desens 83.3 | Ga16 nonsel ant 63.7
COc1ccc(S(=O)(=O)N2CCCc3nc(-c4ccc(Br)cc4)ccc32)cc1	none (no result: MPTP inh, GPR7 antagonist, DAGLB inhibitor)
CCOC(=O)N1CCN(S(=O)(=O)c2ccc(C(=O)Nc3nc4ccccc4s3)cc2)CC1	none
Cc1ccc(-c2csc(NCCc3nc4cc(Cl)c(Cl)cc4n3CCCO)n2)cc1	none (no result: GPR7 antagonist)
O=C(Oc1ccc(/C=N/Nc2ccccc2)cc1)c1ccccc1	none
CCc1cc(=O)oc2cc(C)c(CN3CCCC(C)C3)c(O)c12 (centres undefined)	TAAR1 agonist 51 | TAAR1 ag conf 82 | Ga16 ag counter inactive | TAAR1 desens inactive | Ga16 nonsel ant inactive
C=C1CC2(CC(c3ccccc3)OC(c3ccccc3)C2)OC1=O (centres undefined)	none (no result: GPR7 antagonist)
CC(=O)c1ccc(NC(=O)c2ccc(S(=O)(=O)N3CCCC3)cc2)cc1	none
CCCCCn1nnnc1-c1nc2cc(C)c(C)cc2[nH]c1=O	none (no result: GPR7 antagonist, DAGLB inhibitor)
O=C(COc1cccc2cccnc12)N1CCc2ccccc2C1	TAAR1 agonist 52 | TAAR1 ag conf inactive | Ga16 ag counter inactive | TAAR1 desens inactive | Ga16 nonsel ant inactive
COC(=O)c1sc(NC(=S)NC(=O)c2ccccc2Cl)nc1C	TAAR1 agonist 50 | TAAR1 ag conf inactive | Ga16 ag counter 23 | TAAR1 desens inactive | Ga16 nonsel ant inactive
CCNCc1cc(Cl)c(OCc2ccccc2)c(OCC)c1	none
COCCCNC(=O)[C@H]1O[C@@H](n2cnc3c(=O)[nH]c(N)nc32)[C@H](O)[C@@H]1O	none (no result: MPTP inh, GPR7 antagonist, DAGLB inhibitor)
CCNC(=O)O[C@@H]1C=C[C@@H](C#Cc2ccc(C(C)(C)C)cc2)O[C@@H]1COC(C)=O	none (no result: MPTP inh, GPR7 antagonist, DAGLB inhibitor)
CC(/C=N/n1cnnc1)=C\c1ccccc1	TAAR1 agonist 102 | TAAR1 ag conf 87 | Ga16 ag counter 63 | TAAR1 desens inactive | Ga16 nonsel ant inactive
Cc1cc(C)cc(CC(=O)N2CCC2(C)C(=O)NS(=O)(=O)c2ccc(Br)cc2)c1 (centres undefined)	none (no result: GPR7 antagonist, DAGLB inhibitor)
O=C(Nc1cccnc1)Nc1cccc(F)c1	TAAR1 agonist 52 | TAAR1 ag conf 78 | Ga16 ag counter inactive | TAAR1 desens 54 | Ga16 nonsel ant inactive
CCCN1C(=O)S/C(=C/c2ccc(N3CCOCC3)o2)C1=O	none
Nc1nc2c(ncn2[C@@H]2O[C@H](C(=O)NCCCc3ccccc3)[C@@H](O)[C@H]2O)c(=O)[nH]1	TAAR1 agonist 56 (no result: MPTP inh, GPR7 antagonist, DAGLB inhibitor) | TAAR1 ag conf 69 | Ga16 ag counter inactive | TAAR1 desens inactive | Ga16 nonsel ant inactive
CCn1cc(CN(C)S(=O)(=O)c2cccc([N+](=O)[O-])c2)cn1	none
CC(=O)c1ccc(NC(=S)NC(NC(=O)c2ccco2)C(Cl)(Cl)Cl)cc1 (centres undefined)	TAAR1 agonist 96 | TAAR1 ag conf 106 | Ga16 ag counter 29 | TAAR1 desens 80 | Ga16 nonsel ant inactive
Cc1cc(N/N=C/c2ccccc2O)nc(N2CCOCC2)n1	TAAR1 agonist 43 | TAAR1 ag conf 66 | Ga16 ag counter inactive | TAAR1 desens 82 | Ga16 nonsel ant inactive
O=C(Cn1cnc2c(oc3ccccc32)c1=O)NCCc1ccccc1	none (no result: TAAR1 agonist, TAAR1 antag) | Ga16 ag counter inactive | Ga16 nonsel ant inactive
CCCC(=NC(C)CC)C1=C(O)CC(c2ccccc2)CC1=O (centres undefined)	TAAR1 agonist 58 | TAAR1 ag conf 86 | Ga16 ag counter 56 | TAAR1 desens inactive | Ga16 nonsel ant inactive
COc1ccc(Cc2nnc(SCC(=O)N3CCc4ccccc4C3)o2)cc1	TAAR1 agonist 55 | TAAR1 ag conf 75 | Ga16 ag counter inactive | TAAR1 desens inactive | Ga16 nonsel ant inactive
COc1ccc(NC(=O)CSc2nccn2-c2cccc(OC)c2)cc1	none
CC(C)Nc1nc(NC(C)(C)C)nc(Oc2ccc(=O)n(-c3ccccc3)n2)n1	TAAR1 agonist 70 | TAAR1 ag conf 76 | Ga16 ag counter 54 | TAAR1 desens inactive | Ga16 nonsel ant inactive
COc1ccccc1S(=O)(=O)Cc1ccc(C(=O)N2CCN(c3ccccc3)CC2)o1	none
CCCC(=O)Nc1ccc2nc(SCC(=O)Nc3ccc(N4CCOCC4)c(Cl)c3)sc2c1	none
OC[C@@H]1CC[C@@H](Cc2ccc(-c3ccccc3)cc2)O1	none (no result: GPR7 antagonist)
Cn1c(=O)c(C(=O)COc2ccc(C#N)cc2)c(N)n(Cc2ccccc2)c1=O	TAAR1 agonist 119, TAAR1 antag 50 | TAAR1 ag conf 100 | Ga16 ag counter 52 | TAAR1 desens 49 | Ga16 nonsel ant 27
Cc1ccc(S(=O)(=O)N(C)C[C@@H]2OCc3cn(nn3)CCCC(=O)N([C@H](C)CO)C[C@H]2C)cc1	none (no result: GPR7 antagonist, DAGLB inhibitor)
O=C1c2ccccc2C(c2nnnn2Cc2ccccc2)N1CCCN1CCOCC1 (centres undefined)	none (no result: GPR7 antagonist, DAGLB inhibitor)
CN(C)CCOc1ccc(C(C)(C)c2ccccc2)cc1	none
Cc1ccc(SCC(=O)c2cc(C)c(O)c(C)c2)cc1	none
O=[N+]([O-])c1cccc(/C=N/Nc2nc(NCc3ccccc3)nc(N3CCOCC3)n2)c1O	TAAR1 agonist 67 | TAAR1 ag conf 115 | Ga16 ag counter 112 | TAAR1 desens 93 | Ga16 nonsel ant 85
COc1cc(N=c2ssnc2Cl)c(OC)cc1Cl	TAAR1 agonist 59 | TAAR1 ag conf 49 | Ga16 ag counter 38 | TAAR1 desens inactive | Ga16 nonsel ant 33
COc1ccccc1C1CCN(Cc2ccc(Cl)c(Cl)c2)CC1	none
c1ccc(-c2ccc3c(n2)CCCN3Cc2ccccn2)cc1	none (no result: MPTP inh, GPR7 antagonist, DAGLB inhibitor)
Cc1cccc(-c2ccc(NC(=O)C3CCN(CC4CC4)CC3)cc2)c1	none
COc1cccc(-c2c(C(=O)N/N=C/c3ccoc3)nnn2-c2nonc2N)c1	TAAR1 agonist 72 | TAAR1 ag conf 129 | Ga16 ag counter 76 | TAAR1 desens inactive | Ga16 nonsel ant inactive
